From PubChem
Shown are actives, neighbours in structure and some others; about 3.5% of the full set was active somewhere.
MrgX1 allo act: positive allosteric modulators of MrgX1, primary screen, HEK293 cells, Fluo-4 calcium flux. Mas-related G-protein coupled receptor member X1 (Homo sapiens), Q96LB2. AID 588675, 2011. FDSS; stronger effect = higher value. hit rate 0.63% among 310,000. B-score at 10 µM;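 active means plate-corrected calcium response at least 3 library SD above typical, normal starting fluorescence, not activating the receptor alone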;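 further: compound read alongside a low EC10 to EC30 dose of BAM8-22 agonist; peak minus trough fluorescence over baseline measured at the second addition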
Target sequence (Q96LB2 whole entry, looked up): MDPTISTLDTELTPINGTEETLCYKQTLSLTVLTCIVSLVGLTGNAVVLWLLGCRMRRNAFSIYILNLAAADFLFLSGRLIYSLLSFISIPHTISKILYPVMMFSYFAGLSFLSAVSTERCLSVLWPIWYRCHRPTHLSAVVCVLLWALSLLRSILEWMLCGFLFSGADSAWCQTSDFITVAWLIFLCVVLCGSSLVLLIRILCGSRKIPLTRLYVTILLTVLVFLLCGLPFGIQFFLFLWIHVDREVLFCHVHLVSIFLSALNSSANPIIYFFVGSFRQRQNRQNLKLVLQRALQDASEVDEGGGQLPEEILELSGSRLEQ
RGS4 pot: RGS4 potentiators or activators, primary screen, cell-based, HEK293 M3R inducible RGS4, calcium flux; carbachol calcium flux Fluo4; stronger effect = lower value; B-score at 10 µM; hit rate 0.92% among 310,000;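 active means B-score of the integrated calcium signal more than 4 SD below the library mean, with starting fluorescence not abnormally high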;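 further: negative B-score means reduced calcium response which marks RGS4 activation or potentiation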
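test system = HEK293 cells with stable M3R and inducible RGS4 | schedule = recording 10 s baseline at 1 Hz, 100 s post-agonist | technique = Fluo4-AM (2 µM) calcium-flux fluorescence, kinetic read | measure = Agonist-evoked peak-minus-minimum fluorescence over baseline, integrated ratio, B score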
MrgX1 agonist: agonists of human MrgX1 receptor, primary screen, HEK293 cells, Fluo-4 calcium flux | Fluo-4 calcium fluorescence, agonist mode; stronger effect = higher value | Mas-related G-protein coupled receptor member X1 (Homo sapiens), Q96LB2 | AID 588627, 2011 | B-score at 10 µM | hit rate 0.44% among 310,000;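 active means calcium response B-score plate-corrected fluorescence ratio at least 3 library SD, with starting fluorescence B-score inside 5 SD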
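System – MrgX1-expressing HEK293 cells · Incubation – cells plated overnight, dye loaded 0.5 h 37 °C, 0.5 h room temperature · Technique – kinetic Fluo-4 NW fluorescence of intracellular calcium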
RGS4 block: RGS4 inhibitors, primary screen, cell-based, HEK293 M3R inducible RGS4, calcium flux; Fluo-4 calcium flux; stronger effect = higher value; triggered by carbachol at its EC20; Regulator of G-protein signaling 4 (Homo sapiens), P49798; hit rate 0.45% among 310,000; B-score at 10 µM;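 active means B-score, a plate-corrected calcium signal, over three deviations above library mean, with baseline fluorescence within five deviations of library mean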;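 further: RGS4 expression induced by doxycycline in cells with stable M3 receptor; B-score is computed from the integrated fluorescence ratio over baseline after carbachol; higher B-score means a larger calcium signal and so more RGS4 inhibition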
Target sequence (P49798 whole entry, looked up): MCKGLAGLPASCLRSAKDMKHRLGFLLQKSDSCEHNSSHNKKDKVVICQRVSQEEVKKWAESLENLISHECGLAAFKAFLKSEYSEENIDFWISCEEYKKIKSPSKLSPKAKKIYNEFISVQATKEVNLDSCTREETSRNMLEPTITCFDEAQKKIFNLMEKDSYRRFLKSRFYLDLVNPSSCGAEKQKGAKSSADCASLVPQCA
MrgX1 antagonist: antagonists of human MrgX1 receptor, primary screen, HEK293 cells, Fluo-4 calcium flux | BAM8-22 antagonism; stronger effect = lower value | B-score at 10 µM | hit rate 1.3% among 310,000 | AID 588676, 2011;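 active means calcium-response B-score plate-corrected more than 3 library SD below zero, starting fluorescence within 5 deviations, no agonist response on first addition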;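 further: peak minus trough fluorescence over baseline after final BAM8-22 challenge near maximal dose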
RGS4 act valid: reduced carbachol calcium response, RGS4-induced M3R cells, confirmation, RGS4 activator project, cell-based, HEK293 M3R/RGS4 inducible, calcium flux, duplicate | carbachol calcium flux Fluo4 | shares compounds with RGS4 pot | AID 602282, 2012 | inhibition, % at 10 µM | hit rate 89% among 1,100;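 active means inhibition above 3 SD of the buffer control wells, cut at about 41% in these data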;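 further: signal is the integrated peak-minus-minimum Fluo4 fluorescence over baseline ratio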
M3R Ca counter: activity in cells without induced RGS4 expression; shares compounds with RGS4 pot; HEK293 M3R non-induced RGS4, Fluo4 calcium flux; after carbachol challenge at its EC90; inhibition, % at 10 µM; hit rate 82% among 1,100;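 active means inhibition exceeding 3 SD of buffer-only control wells, cut at about 26% in these data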;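 further: percent drop in integrated peak-minus-baseline over baseline Fluo4 ratio after carbachol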
Each line names hits and unclear results; the compound was inactive in the other large screens (follow-up assays come after a bar, where shown).

CCOC(=O)N1CCC(N2CCN(CCC(C)C)C(CCO)C2)CC1 (centres undefined)	RGS4 pot -10.4 | RGS4 act valid 77.5 | M3R Ca counter 29.8
CN(C)C/C=C/C(O)(c1ccccc1)c1ccccc1	RGS4 pot -9.34 | RGS4 act valid 93.0 | M3R Ca counter 74.8
O=C(CN1CCCC1)N1c2ccccc2C=Cc2ccccc21	RGS4 pot -10.3 | RGS4 act valid 82.0 | M3R Ca counter 40.8
COC(=O)Cn1c(=O)n(CCc2ccccc2)c(=O)c2c3c(sc21)CCCC3	RGS4 pot -7.79 | RGS4 act valid 91.5 | M3R Ca counter 88.8
CC(C)(C)c1cc(C(=O)NCc2cc(F)cc3c2OCOC3)n(Cc2ccccc2)n1	RGS4 pot -8.4 | RGS4 act valid 92 | M3R Ca counter 56
O=C1/C(=C/c2cccs2)CCC/C1=C\c1cccs1	none
CC(=O)NCCn1c(SCC(=O)NCC2CCCO2)nc2ccccc2c1=O (centres undefined)	none
CCN(CC)C1CCN(C(=O)c2cc(COc3cccc4cccnc34)on2)C1 (centres undefined)	RGS4 pot -9.15 (no result: MrgX1 allo act, MrgX1 agonist, MrgX1 antagonist) | RGS4 act valid 89.5 | M3R Ca counter 75.3
COc1ccc(NC(=O)N2CCCc3ccccc32)cc1	none
Cc1cc2c3c([nH]c2cc1S(=O)(=O)NCc1ccc(CN2CCCCCC2)o1)CCCC3=O	RGS4 pot -8.6 | RGS4 act valid 75 | M3R Ca counter 46
O=[N+]([O-])c1cc(F)c2cccnc2c1O	none
CCOCCN1CCN(c2c(CC)c(C)nc3cc(-c4cc(OC)cc(OC)c4)nn23)CC1	RGS4 pot -7.71 | RGS4 act valid 58.5 | M3R Ca counter 30.8
Cc1csc(NC(=O)C2=NN(c3ccccc3)C(=O)CC2)n1	none
COCCn1c(N)c(Sc2ccc(C)cc2)c(=O)[nH]c1=O	none
CC1CC1C(=O)OCC(=O)NC(=O)NC12CC3CC(CC(C3)C1)C2 (centres undefined)	none
CCN1CCCC1CNCc1ccccc1OCc1ccc(F)cc1 (centres undefined)	RGS4 pot -7.62 | RGS4 act valid 46.0 | M3R Ca counter inactive
COC(C#CCCN(C)C)(c1ccccc1)c1ccccc1	RGS4 pot -8.4 | RGS4 act valid 92 | M3R Ca counter 96
Cc1cccc(C(=O)Nc2sc3c(c2C(=O)O)CCCC3)c1	none
O=C(CSc1nnnn1-c1cccc2ccccc12)NC(C(=O)O)(c1ccccc1)c1ccccc1	none
CN1CCC(Oc2ccc(Sc3ccccc3)cc2)CC1	RGS4 pot -8.21 | RGS4 act valid 86.0 | M3R Ca counter 41.3
CC(C)OCCCNC(=O)CN1C(=O)CSc2ccc(S(=O)(=O)N3CCCCC3)cc21	none
COc1ccc(-c2cc(C(=O)N(C)CC(=O)Nc3cccc(F)c3)c3ccccc3n2)cc1	RGS4 pot -8.21 | RGS4 act valid 69.5 | M3R Ca counter 28.3
C/C(=N/Nc1nc(C)c(C)s1)c1cccc([N+](=O)[O-])c1	none
O=C(Cc1c(O)c2ccccc2[nH]c1=O)NC1CCCCCC1	none
Cc1nn(-c2ccccc2)c(C)c1NC(=O)COC(=O)c1cccc(OC(F)F)c1	RGS4 pot -8.4 | RGS4 act valid inactive | M3R Ca counter inactive
NCCCC(=O)N1c2ccccc2Sc2ccc(Cl)cc21	RGS4 pot -7.9 | RGS4 act valid 91 | M3R Ca counter 85
CC1CCN(CCCOc2ccc(OCc3ccccc3)cc2)CC1	RGS4 pot -10 | RGS4 act valid 92 | M3R Ca counter 78
COc1ccc(NC(=O)CN(C)C(=O)c2cc(-c3ccccc3)nc3ccccc23)cc1	RGS4 pot -8.42 | RGS4 act valid 48.5 | M3R Ca counter inactive
